Shown are actives, neighbours in structure and some others; about 1.9% of the full set was active somewhere.
Rin1-Abl PPI inh = inhibitors of human Rin1-Abl protein interaction | P00519+Q13671 | TR-FRET Rin1/Abl binding, biochemical | inhibition, % at 7.35 µM | hit rate 0.4% among 360,000; in the data active = inhibition above about 5%, passing the limit was not always enough
ABHD5 PLIN5 PPI = ABHD5-PLIN5 protein interaction inhibition; AID 602281; hit rate 0.78% among 360,000; Split G. princeps luciferase complementation, luminescence, 4 h; inhibition, % at 4 µM; Q00G26+Q8WTS1;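 active = inhibition above the mean inhibition across every tested compound plus 3 SD, cut at about 22% in these data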
Xi reactivation = activators of X-chromosome reactivation in mouse fibroblasts; XiGFP mouse fibroblasts, % GFP-positive cells imaging, 3 d; cells co-treated with 5-aza-dC sensitizer; scaled so ellipticine positive control = 100%; activation, % at 7.58 µM; hit rate 0.055% among 360,000; AID 743238;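 active = mean normalized replicate activation at least 10% and every replicate at or above 10%; inconclusive = only one of the two criteria met; inactive = mean below 10% and not all replicates reach 10%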
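Material: XiGFP fibroblasts, SV40-immortalized. Buffer or medium: DMEM plus 5-aza-dC sensitizer. Compound: single concentration per compound, delivered by pin transfer. Times: 3 days compound exposure. Controls: ellipticine 6 µM.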
NadD block = inhibitors of Staphylococcus aureus NadD | purified NadD enzyme, colorimetric absorbance read-out | AID 602399 | hit rate 0.78% among 360,000 | inhibition, % at 20 µM; in the data active = inhibition above about 26%
Rpn11 block = inhibitors of human proteasome Rpn11. O00487. human 26S proteasome, Ub4-pepOG fluorescence polarization; 20S core pre-blocked with epoxomicin. inhibition, % at 20 µM. hit rate 0.59% among 360,000;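 active = inhibition at 20 µM, scaled to each plate's controls, above about 33%, limit read from the data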
Target sequence (O00487 whole entry, looked up): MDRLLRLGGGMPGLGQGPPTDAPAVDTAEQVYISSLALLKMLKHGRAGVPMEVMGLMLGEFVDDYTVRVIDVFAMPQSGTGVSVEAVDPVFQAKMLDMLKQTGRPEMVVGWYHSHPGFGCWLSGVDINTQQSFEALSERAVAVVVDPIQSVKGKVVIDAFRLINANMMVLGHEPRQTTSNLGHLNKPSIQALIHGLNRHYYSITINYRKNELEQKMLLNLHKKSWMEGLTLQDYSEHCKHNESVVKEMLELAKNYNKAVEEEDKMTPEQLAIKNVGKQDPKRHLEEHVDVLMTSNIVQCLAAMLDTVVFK
ABHD5-PLIN5 conf = confirmation of human ABHD5-PLIN5 interaction inhibitors; shares compounds with ABHD5 PLIN5 PPI; biochemical ABHD5-PLIN5 interaction, luminescence; inhibition, % at 4 µM; hit rate 67% among 2,200; AID 651612; in the data active = inhibition above about 23%
HNF4 counter = active in HNF4 split-luciferase counter-screen for ABHD5-PLIN5 inhibitors; inhibition, % at 4 µM; HNF4 dimerization, luminescence, biochemical; hit rate 77% among 2,200; shares compounds with ABHD5 PLIN5 PPI;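 active = mean inhibition across replicate wells exceeding the computed hit threshold, cut at about 13% in these data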;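 also: light from luciferase halves that rejoin when HNF4 fusion proteins dimerize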
Hits are given with their value; - = inactive; ? = inconclusive; . = no result given.

SMILES | Rin1-Abl PPI inh | ABHD5 PLIN5 PPI | Xi reactivation | NadD block | Rpn11 block | ABHD5-PLIN5 conf | HNF4 counter
Cc1ccc(S(=O)(=O)NCC[C@@H]2CC[C@H](NC(=O)Nc3ccccc3F)[C@H](CO)O2)cc1 | . | . | - | . | . | . | .
Cc1ccc(Oc2coc3cc(OC(=O)c4cccs4)ccc3c2=O)cc1 | - | - | . | - | - | . | .
O=C(/C=C/Sc1ccccc1)c1ccc(Cl)cc1 | - | 38.2 | . | - | - | 69.9 | 46.6
CC(C)C(=O)Nc1ccc2c(c1)C(=O)N(C)[C@@H]1CC[C@@H](CC(=O)Nc3ccccc3)O[C@@H]1CO2 | . | . | - | . | . | . | .
COc1ccc(OC(=O)N2C/C(=C/c3ccccc3)C(=O)/C(=C\c3ccccc3)C2)cc1 | - | 75 | - | - | - | 104 | 107
Cc1ccc(C(=O)N(CCCN(C)C)c2nc3ccc(Cl)cc3s2)cc1C | - | 28.4 | - | - | - | - | -
CSc1ccc(/C=C/C(=O)c2ccc(NC(=O)Cc3ccccc3)cc2)cc1 | - | - | . | - | - | . | .
Cc1cccn2c(=O)c3cc(C#N)c(=NC(=O)c4ccco4)n(Cc4ccco4)c3nc12 | - | 39 | - | - | - | 23 | 54
CO[C@@H]1CN(C)C(=O)c2ccc(NC(=O)C3CCC3)cc2OC[C@H](C)N(C(=O)CN(C)C)C[C@@H]1C | . | . | - | . | . | . | .
C/C=C/C=C/C(=O)[C@@H]1[C@@H]([C@]2(C)OC(=O)C(C)=C2O)[C@H]2/C(=C(O)/C=C/C=C/C)C(=O)[C@]1(C)C(=O)C2(C)O (stereo partly specified) | - | 34.6 | . | - | - | 43.7 | 25.0
CN1C/C(=C/c2cccnc2)C(=O)/C(=C/c2cccnc2)C1 | - | 66 | - | - | - | 100 | 92
C[C@@H]1CCCCO[C@@H](CN(C)S(=O)(=O)c2ccc(Cl)cc2)[C@H](C)CN([C@@H](C)CO)C(=O)c2cc(NS(=O)(=O)c3ccccc3)ccc2O1 | . | . | - | . | . | . | .
CCCNC(=O)Nc1ccc2c(c1)N(C)C(=O)c1ccccc1S2 | - | 33 | . | - | - | 54 | -
O=C(C[C@@H]1CC[C@H]2[C@@H](COC[C@H](O)CN2C(=O)c2ccncc2)O1)NC1Cc2ccccc2C1 | . | . | - | . | . | . | .
C[C@H]1CN([C@@H](C)CO)S(=O)(=O)c2ccc(C#CCN(C)C)cc2O[C@H]1CN(C)C(=O)C1CCC1 | . | . | - | . | . | . | .
C[C@H]1CN([C@@H](C)CO)C(=O)c2cccc(NC(=O)c3ccncc3)c2O[C@@H]1CN(C)S(=O)(=O)c1cn(C)cn1 | . | . | - | . | . | . | .
O=C(NCc1ccco1)c1nn2c(C(F)(F)F)cc(-c3cccs3)nc2c1Br | - | 25.8 | . | - | - | 33.6 | 61.9
O=C(Cn1cc(COc2c(F)c(F)cc(F)c2F)nn1)c1ccc(O)cc1 | - | 30.9 | - | - | - | 45.1 | 34.6
N#Cc1c(Nc2ccccc2Cl)s[nH]c1=O | - | 25.3 | - | - | - | 44.0 | 103.3
CCC(=O)N1C[C@H](C)[C@H](OC)CN(C)C(=O)c2ccc(NC(=O)Nc3ccc(Cl)cc3)cc2OC[C@@H]1C | . | . | - | . | . | . | .
CCN1CCN(Cc2c(O)ccc3c2O/C(=C\c2ccccc2)C3=O)CC1 | - | - | - | - | - | . | .
COc1ccc(C(=O)C(CN2CCOCC2)c2ccccc2)cc1F (stereo unspecified) | - | 24 | . | - | - | - | 63
CCOC(=O)N1C/C(=C\c2ccccc2)C(=O)/C(=C/c2ccccc2)C1 | - | 69 | - | - | - | 103 | 108
CCCCCCC=C1CCC(CN2CCCC2)C1=O (stereo unspecified) | - | 24.8 | - | - | - | 83.8 | 28.2
C[C@H]1CN([C@@H](C)CO)S(=O)(=O)c2ccc(/C=C/c3ccccc3)cc2O[C@H]1CN(C)C(=O)CN1CCOCC1 | . | . | - | . | . | . | .
SMILES | Rin1-Abl PPI inh | ABHD5 PLIN5 PPI | Xi reactivation | NadD block | Rpn11 block | ABHD5-PLIN5 conf | HNF4 counter
Cc1ccc(-c2nc3cnccn3c2Nc2c(C)cccc2C)o1 | - | 37.7 | - | - | - | 29.8 | 94.5
CCOc1ccc2nc(Cl)c(/C=C/C(=O)c3ccco3)cc2c1 | - | 34 | . | - | - | 93 | 92
CN(C)S(=O)(=O)Nc1cccc(Br)c1 | - | - | - | - | - | . | .
COCCNC(=O)[C@H]1[C@H](CO)[C@H]2Cn3c(cccc3=O)[C@@H]1N2Cc1cc(F)ccc1F | . | . | - | . | . | . | .
O=C(NCC1CCCO1)c1ccc(COc2ccc(F)cc2)o1 (stereo unspecified) | - | - | . | - | - | . | .
CCCNC(=O)N1CC2(CN(C(=O)c3cccc(F)c3)C2)c2c([nH]c3cc(OC)ccc23)[C@@H]1CO | . | . | - | . | . | . | .
COc1cccc(CNc2nc3cc(-c4ccc(C(=O)N5CCN(C)CC5)cc4)sc3c(=O)n2C)c1 | - | 24 | - | - | - | - | -
Cc1ccc(O)c(C(=O)C=Cc2ccccc2)c1 | - | 41.0 | - | - | - | 87.9 | 55.4
CCN(CC)CC(C)(C)C(=O)/C=C/c1ccc(/C=C/C(=O)C(C)(C)CN(CC)CC)cc1 | - | 95 | - | - | - | 101 | 107
O=C(c1ccc(F)cc1)N1CC[C@@H]2[C@@H](CO)Nc3ccc(-c4ccccc4F)cc3[C@@H]21 | . | . | - | . | . | . | .
CC(NC(=O)/C=C/c1ccco1)c1nc2ccccc2n1Cc1cccc(Cl)c1 (stereo unspecified) | - | 25.7 | - | - | - | 36.9 | 58.3
C=CCn1cccc(/C=C/C(=O)c2ccc(C(C)(C)C)cc2)c1=S | - | 46 | - | - | - | 75 | 90
Cc1ccc2sc(N(CCCN(C)C)C(=O)c3ccc(Br)s3)nc2c1C | - | 26.8 | - | - | - | - | -
COCC(=O)N(C)C[C@@H]1Oc2ncc(C#CCC3CCCC3)cc2C(=O)N([C@H](C)CO)C[C@H]1C | . | . | - | . | . | . | .
CCOC(=O)C(=Cc1ccc(-n2cncn2)cc1)C(=O)OCC | - | 43 | - | - | - | 81 | 94
O=[N+]([O-])c1cc(S(=O)(=O)C(F)(F)F)ccc1Sc1nc2ccccc2[nH]1 | - | 54 | . | - | - | 59 | 79
CC(C)OC(=O)CN1C(=O)S/C(=C/c2ccc(N3CCCCC3)o2)C1=O | - | 34.2 | . | - | . | 60.7 | 101.6
COC(=O)c1sccc1NC(=O)c1ccc2c(c1)OCO2 | - | - | . | - | - | . | .
COC(=O)c1ccc2nc(-c3ccco3)c(Cc3ccccc3)n2c1 | - | 67.4 | - | - | - | 56.8 | 83.1
COC(=O)c1cc(NC(=O)c2ccccc2)c(=O)oc1C | - | - | - | - | - | . | .
Oc1c(CN2CCOCC2)cc(CN2CCOCC2)c(O)c1CN1CCOCC1 | - | 55.0 | - | - | - | 78.7 | 108.0
CCOC(=O)/C(=C/c1c(C)n(C)c2ccc([N+](=O)[O-])cc12)C(C)=O | - | 46 | - | - | - | 83 | 76
O=C(CC1CC1)N1CC(=O)N2[C@H](C1)[C@@H](c1ccc(-c3ccccc3)cc1)[C@@H]2CO | . | . | - | . | . | . | .
CCCn1c(NCc2ccco2)nc2c1c(=O)n(C)c(=O)n2C | - | - | . | - | - | . | .
